This is a sample that favours compounds with a hit; in the whole collection about 5.3% have one here.
Plk1 PBD FP: Plk1 (human) PBD binding inhibition | P53350 | Plk1 PBD phosphopeptide binding, fluorescence polarization | inhibition, %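 (tested at about 20 µM)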 | hit rate 0.13% among 97,000 | AID 693; in the data active means inhibition above about 34%, passing the limit was not always enough
FAK inh: FAK (human) kinase inhibition. biochemical FAK kinase activity assay. Q05397. inhibition, %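 (tested at 7 µM)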. hit rate 0.84% among 97,000. AID 727; in the data active means inhibition above about 19%;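 further: 0% = DMSO and 100% = reference compound high control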
EphB4 ephrin blk: EphB4-ephrin-B2 interaction antagonism | P54760 | EphB4 LBD / TNYL-RAW-Alexa532 peptide, fluorescence polarization | inhibition, % at 7 µM | hit rate 0.15% among 97,000;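 active means inhibition above the screen-wide mean inhibition plus 3 SD, cut at about 15% in these data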;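 further: 0% = DMSO wells and 100% = excess unlabeled TNYL-RAW peptide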
HIV Rev-RRE inh: HIV Rev-RRE protein-RNA interaction inhibition. P05866. Rev peptide-RRE RNA binding, FRET. inhibition, % at 8 µM. hit rate 0.79% among 97,000. AID 704;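 active means inhibition above the screen-wide mean plus 3 SD, cut at about 35% in these data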;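 further: 0% = median DMSO wells and 100% = median Neomycin B control wells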
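Assay system: labelled RRE RNA duplex and labelled Rev peptide / Medium: HEPES pH 7.5 salt buffer with EDTA / Reagent: labelled Rev peptide / Schedule: 5 + 15 min at 25 °C / Signal: FRET, excitation 480 nm, emission 540 nm donor and 671 nm acceptor / Benchmarks: DMSO and neomycin B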
Cav3 T inh: blocks human Cav3.2 T-type calcium channel | Cav3.2-expressing cells, Fluo-4 calcium fluorescence FDSS; active compounds read low | B-score at 10 µM | hit rate 4% among 100,000 | AID 449739;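 active means single-dose well whose peak fluorescence ratio is a statistical outlier from its plate by either plate-standardised score or position-corrected B-score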
Target sequence (O95180 whole entry, looked up): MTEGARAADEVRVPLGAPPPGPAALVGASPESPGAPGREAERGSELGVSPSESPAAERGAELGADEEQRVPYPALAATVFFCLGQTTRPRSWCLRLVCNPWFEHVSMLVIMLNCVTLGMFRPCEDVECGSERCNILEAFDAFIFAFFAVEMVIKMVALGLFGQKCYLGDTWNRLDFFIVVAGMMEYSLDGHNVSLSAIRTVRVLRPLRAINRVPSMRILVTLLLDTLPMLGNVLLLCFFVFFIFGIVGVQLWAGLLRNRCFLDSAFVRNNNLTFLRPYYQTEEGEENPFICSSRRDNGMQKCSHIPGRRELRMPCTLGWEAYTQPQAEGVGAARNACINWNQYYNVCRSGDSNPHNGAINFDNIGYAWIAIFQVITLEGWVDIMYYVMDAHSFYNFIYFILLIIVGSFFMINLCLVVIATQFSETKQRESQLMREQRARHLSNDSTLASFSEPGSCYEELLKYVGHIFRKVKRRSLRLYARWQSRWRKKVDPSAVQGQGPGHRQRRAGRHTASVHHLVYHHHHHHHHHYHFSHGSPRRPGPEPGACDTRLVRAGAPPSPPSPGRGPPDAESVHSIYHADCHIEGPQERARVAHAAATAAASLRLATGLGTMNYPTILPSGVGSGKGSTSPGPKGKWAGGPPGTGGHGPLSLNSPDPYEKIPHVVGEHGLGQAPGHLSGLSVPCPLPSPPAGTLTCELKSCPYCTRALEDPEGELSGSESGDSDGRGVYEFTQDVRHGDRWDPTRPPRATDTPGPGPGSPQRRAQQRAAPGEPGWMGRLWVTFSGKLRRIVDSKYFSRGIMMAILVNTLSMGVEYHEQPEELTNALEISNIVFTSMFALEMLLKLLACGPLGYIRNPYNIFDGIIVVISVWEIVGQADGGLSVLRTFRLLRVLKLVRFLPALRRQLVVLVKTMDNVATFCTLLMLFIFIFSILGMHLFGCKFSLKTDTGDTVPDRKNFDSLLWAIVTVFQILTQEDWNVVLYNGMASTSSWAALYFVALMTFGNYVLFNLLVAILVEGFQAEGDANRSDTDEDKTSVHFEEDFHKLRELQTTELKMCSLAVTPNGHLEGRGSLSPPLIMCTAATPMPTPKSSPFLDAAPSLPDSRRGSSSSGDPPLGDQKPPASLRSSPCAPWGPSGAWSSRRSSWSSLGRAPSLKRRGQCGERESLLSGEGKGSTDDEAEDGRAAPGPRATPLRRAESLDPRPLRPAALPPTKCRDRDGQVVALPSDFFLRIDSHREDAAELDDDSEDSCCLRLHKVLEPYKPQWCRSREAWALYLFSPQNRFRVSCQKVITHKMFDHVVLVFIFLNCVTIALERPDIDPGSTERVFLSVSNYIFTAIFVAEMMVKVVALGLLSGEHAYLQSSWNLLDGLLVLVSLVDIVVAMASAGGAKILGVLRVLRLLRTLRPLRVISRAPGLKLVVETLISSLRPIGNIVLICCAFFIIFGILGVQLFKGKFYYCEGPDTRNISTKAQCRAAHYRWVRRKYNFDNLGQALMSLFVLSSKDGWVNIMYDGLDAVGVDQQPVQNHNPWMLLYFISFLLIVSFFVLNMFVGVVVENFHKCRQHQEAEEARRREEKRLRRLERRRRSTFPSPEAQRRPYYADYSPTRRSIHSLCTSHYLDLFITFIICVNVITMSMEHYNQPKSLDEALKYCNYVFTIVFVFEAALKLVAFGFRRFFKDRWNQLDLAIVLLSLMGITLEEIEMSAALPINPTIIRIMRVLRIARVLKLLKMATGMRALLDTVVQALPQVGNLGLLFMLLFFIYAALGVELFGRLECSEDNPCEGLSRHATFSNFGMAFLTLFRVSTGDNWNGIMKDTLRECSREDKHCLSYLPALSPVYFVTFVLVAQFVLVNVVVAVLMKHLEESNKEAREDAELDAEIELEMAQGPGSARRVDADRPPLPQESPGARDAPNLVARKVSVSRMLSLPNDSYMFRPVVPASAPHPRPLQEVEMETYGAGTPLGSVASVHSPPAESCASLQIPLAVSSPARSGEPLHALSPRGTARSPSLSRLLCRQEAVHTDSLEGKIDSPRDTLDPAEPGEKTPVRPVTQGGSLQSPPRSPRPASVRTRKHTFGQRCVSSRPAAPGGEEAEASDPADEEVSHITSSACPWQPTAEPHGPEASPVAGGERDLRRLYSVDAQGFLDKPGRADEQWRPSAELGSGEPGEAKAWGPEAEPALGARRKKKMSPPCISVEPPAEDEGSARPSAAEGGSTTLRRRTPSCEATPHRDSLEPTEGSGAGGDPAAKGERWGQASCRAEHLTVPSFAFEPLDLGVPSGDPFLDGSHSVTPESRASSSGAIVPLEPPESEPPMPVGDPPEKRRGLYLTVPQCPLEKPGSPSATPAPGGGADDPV
PLK1 kinase inh: inhibitors of human PLK1 kinase. AID 619. inhibition, % at 10 µM. P53350. hit rate 0.53% among 97,000. recombinant PLK1 kinase, TR-FRET peptide phosphorylation;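 active means inhibition of 50% or more in the single-concentration screen; inactive means inhibition below 50%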;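 further: 0% = DMSO max control and 100% = H-89 dihydrochloride min control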
Active calls of the source: *.

For COc1ccc(CCNC(=O)c2nnc(Cc3c(F)cccc3Cl)o2)cc1OC the results were Plk1 PBD FP -13, FAK inh -5, EphB4 ephrin blk 1, HIV Rev-RRE inh 4, Cav3 T inh 0.11 and PLK1 kinase inh 0.
For N#CCCn1nc(-c2ccccc2)cc1-n1c(C(F)(F)F)nc2ccccc21 the results were Plk1 PBD FP 0, FAK inh -5, EphB4 ephrin blk 2, HIV Rev-RRE inh 11, Cav3 T inh -3.4* and PLK1 kinase inh -13.
For COc1ccc(C2(C(=O)NC3CCCCC3)CCOCC2)cc1OC the results were Plk1 PBD FP -7, FAK inh -1, EphB4 ephrin blk 0, HIV Rev-RRE inh 3, Cav3 T inh -0.36 and PLK1 kinase inh 1.
Screening CCCCOc1ccccc1NC(=O)Cn1c(-c2nonc2N)nc2ccccc21 returned Cav3 T inh -4.2*.
For O=C(Cn1ncc2c1-c1ccccc1OC2)Nc1cccc(Cl)c1 the results were Plk1 PBD FP 0, FAK inh -2, EphB4 ephrin blk -2, HIV Rev-RRE inh 11, Cav3 T inh -5* and PLK1 kinase inh 6.
COc1ccc(-c2nn(-c3ccccc3)cc2C(=O)N2CCOCC2)cc1 was read as Cav3 T inh -0.1.
For Cc1ccc2c(c1)N(CCC(=O)NCC1COc3ccccc3O1)C(=O)CO2 (centres undefined) the results were Plk1 PBD FP 9, FAK inh 2, EphB4 ephrin blk 2, HIV Rev-RRE inh 8, Cav3 T inh -2.8 and PLK1 kinase inh -12.
CCCc1nc(N2CCCC2)c(C#N)c2c1CCCC2 was read as Plk1 PBD FP 11, FAK inh 8, EphB4 ephrin blk -7, HIV Rev-RRE inh 22, Cav3 T inh 0.013 and PLK1 kinase inh -19.
For N#CC(C(=O)NCc1ccco1)c1nc2ccccc2nc1N1CCOCC1 (centres undefined) the results were Plk1 PBD FP -3, FAK inh -2, EphB4 ephrin blk 3, HIV Rev-RRE inh 5, Cav3 T inh -3.6* and PLK1 kinase inh -7.
CN1CCc2nc(SCC(=O)Nc3ccc(Cl)cc3)c(C#N)cc2C1 was read as Plk1 PBD FP -13, FAK inh 13, EphB4 ephrin blk 4, HIV Rev-RRE inh 13, Cav3 T inh 1.2 and PLK1 kinase inh 53*.
`O=C(Cc1c(F)cccc1Cl)c1ccc(O)cc1O` gave Plk1 PBD FP 15, FAK inh 8, EphB4 ephrin blk 8, HIV Rev-RRE inh 11, Cav3 T inh -0.5 and PLK1 kinase inh -11.
`Cc1cccc(NC(=O)c2cccc(NS(=O)(=O)c3ccc(Cl)cc3)c2)c1` gave Plk1 PBD FP -26, FAK inh 0, EphB4 ephrin blk 1, HIV Rev-RRE inh 11, Cav3 T inh -9.6* and PLK1 kinase inh -10.
CN1CC=C2C(C#N)=C(N)C(C#N)(C#N)C(Cc3ccccc3)C2C1 (centres undefined) was read as Plk1 PBD FP -15, FAK inh -1, EphB4 ephrin blk 0, HIV Rev-RRE inh 72*, Cav3 T inh -0.0043 and PLK1 kinase inh 0.
`Cc1onc(-c2ccccc2Cl)c1C(=O)Nc1ccc2c(c1)OCO2` gave Plk1 PBD FP 5, FAK inh 0, EphB4 ephrin blk -15, HIV Rev-RRE inh 3, Cav3 T inh -0.17 and PLK1 kinase inh 4.
For CCCCCCCCOc1ccc(C2OC34CCCCC3C(C#N)(C#N)C2(C#N)C(=N)O4)cc1 (centres undefined) the results were Plk1 PBD FP 10, FAK inh 4, EphB4 ephrin blk 4, HIV Rev-RRE inh 43*, Cav3 T inh -1.6 and PLK1 kinase inh -8.
For O=C(/C(=C/c1ccccc1)c1ccccc1)N1CCCCC1 the results were Plk1 PBD FP -3, FAK inh 2, EphB4 ephrin blk 0, HIV Rev-RRE inh 6, Cav3 T inh -2.2 and PLK1 kinase inh 4.
`CCc1c(C2(O)CCCCC2)[nH]c2ccc(C#N)cc12` gave Cav3 T inh 0.045.
Screening CCOC(=O)c1sc(NC(=O)CSc2nc3c(c(=O)n2-c2ccc(F)cc2)SCC3)c(C(=O)OCC)c1C returned Cav3 T inh -0.025.

From PubChem BioAssay
